Measured values as given in ChEMBL document CHEMBL1240328, “Selective compounds define Hsp90 as a major inhibitor of apoptosis in small-cell lung cancer” (Nat Chem Biol, 2007).
Active and inactive are the calls of the source.

Assays:
[1] = target: Heat shock protein HSP 90-beta (Homo sapiens) (UniProt P08238); assay: Inhibition of HSP90-mediated antiapoptotic activity in human SKBR3 cells assessed as induction of cell growth arrest at 50 uM after 24 hrs by propidium iodide staining-based flow cytometry; details: SK-BR-3
Heat shock protein HSP 90-beta (Homo sapiens), sequence (P08238 whole entry): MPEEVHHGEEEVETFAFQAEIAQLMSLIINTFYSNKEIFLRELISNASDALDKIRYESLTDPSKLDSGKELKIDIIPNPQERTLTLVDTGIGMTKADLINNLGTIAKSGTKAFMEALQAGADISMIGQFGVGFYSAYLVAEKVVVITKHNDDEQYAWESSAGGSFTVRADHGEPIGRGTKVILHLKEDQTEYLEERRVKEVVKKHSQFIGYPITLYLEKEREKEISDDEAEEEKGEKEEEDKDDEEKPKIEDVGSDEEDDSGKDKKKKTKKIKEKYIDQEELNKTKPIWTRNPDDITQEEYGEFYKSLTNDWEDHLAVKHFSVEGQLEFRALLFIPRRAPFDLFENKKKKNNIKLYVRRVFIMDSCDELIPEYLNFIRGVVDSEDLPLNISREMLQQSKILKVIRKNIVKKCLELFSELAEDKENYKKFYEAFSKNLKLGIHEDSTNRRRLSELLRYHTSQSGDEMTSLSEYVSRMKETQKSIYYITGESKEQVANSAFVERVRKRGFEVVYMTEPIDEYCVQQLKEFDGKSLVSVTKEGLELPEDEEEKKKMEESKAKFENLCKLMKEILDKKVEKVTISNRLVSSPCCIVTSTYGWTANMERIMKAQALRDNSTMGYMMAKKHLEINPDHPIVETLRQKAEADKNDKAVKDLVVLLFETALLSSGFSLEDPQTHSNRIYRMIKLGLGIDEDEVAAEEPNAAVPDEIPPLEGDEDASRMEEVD

SK-BR-3 [2] = assay: Inhibition of HSP70-mediated antiapoptotic activity in human SKBR3 cells assessed as release of Apaf-1 from chaperon complex after 24 hrs by Western blot analysis; format: cell-based
Outline: (§1)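 SKBr3 cells were treated for 24 h. Lysates were probed by western blot for caspase-3 and PARP cleavage. Apaf-1 complexes were pulled down with Apaf-1 antibody (with control IgG) and immunoblotted.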

SK-BR-3 [3] = assay: Inhibition of HSP70-mediated antiapoptotic activity in human SKBR3 cells assessed as induction of cell growth arrest after 72 hrs by propidium iodide staining-based flow cytometry
SK-BR-3 [4] = assay: Inhibition of HSP70-mediated antiapoptotic activity in human SKBR3 cells assessed as increase in caspase-3 activity after 24 hrs by Western blot analysis; format: cell-based
[5] = target: Heat shock protein HSP 90-beta (Homo sapiens) (UniProt P08238); assay: Inhibition of HSP90-mediated antiapoptotic activity in human NCI-N417 cells assessed as subG1 accumulation at 5 uM after 72 hrs by propidium iodide staining-based flow cytometry; format: cell-based; details: NCI-H417
Outline: (§2)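 Asynchronously growing cells were treated with compound, stained with propidium iodide and analysed by flow cytometry. The read-out was the percentage of cells with sub-G1 DNA content.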

[6] = target: Heat shock protein HSP 90-beta (Homo sapiens) (UniProt P08238); assay: Inhibition of HSP90-mediated antiapoptotic activity in human MCF7 cells assessed as induction of caspase-9 cleavage at 400 uM after 24 hrs by Western blot analysis; format: cell-based
[7] = target: Heat shock protein HSP 90-beta (Homo sapiens) (UniProt P08238); assay: Inhibition of HSP90-mediated antiapoptotic activity in human NCI-H526 cells assessed as subG1 accumulation at 15 uM after 72 hrs by propidium iodide staining-based flow cytometry; format: cell-based
Outline: (§3)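 SCLC cells treated for 72 h with graded doses. Mitochondrial membrane potential read by flow cytometry after JC-1 staining, with green-only emission indicating depolarization. Sub-G1 DNA content read after propidium iodide staining. CCCP used as positive control. n = 3 repeat experiments.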

SK-BR-3 [8] = assay: Inhibition of HSP70-mediated antiapoptotic activity in human SKBR3 cells assessed as induction of PARP cleavage after 24 hrs by Western blot analysis; format: cell-based; outline: as §1
[9] = target: Heat shock protein HSP 90-beta (Homo sapiens) (UniProt P08238); assay: Inhibition of HSP90-mediated antiapoptotic activity in human NCI-N417 cells assessed as subG1 accumulation at 25 uM after 72 hrs by propidium iodide staining-based flow cytometry; format: cell-based; details: NCI-H417; outline: as §2
[10] = target: Heat shock protein HSP 90-beta (Homo sapiens) (UniProt P08238); assay: Inhibition of HSP90-mediated antiapoptotic activity in human SKBR3 cells assessed as induction of cell growth arrest at 100 uM after 24 hrs by propidium iodide staining-based flow cytometry; details: SK-BR-3
NCI-H526 = assay: Inhibition of HSP70-mediated antiapoptotic activity in human NCI-H526 cells assessed as induction of PARP cleavage after 24 hrs by Western blot analysis; format: cell-based
Outline: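 NCI-H526 cells were treated for 24 h. PARP and caspase-3 cleavage were read by western blot of lysates in Tris/NaCl/NP-40 buffer. Apaf-1 complexes were immunoprecipitated with Apaf-1 antibody, using control IgG, then blotted.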

SK-BR-3 [11] = assay: Inhibition of HSP70-mediated antiapoptotic activity in human SKBR3 cells assessed as induction of caspase-3 cleavage after 24 hrs by Western blot analysis; format: cell-based; outline: as §1
[12] = target: Heat shock protein HSP 90-beta (Homo sapiens) (UniProt P08238); assay: Inhibition of HSP90-mediated antiapoptotic activity in human NCI-N417 cells assessed as subG1 accumulation at 15 uM after 72 hrs by propidium iodide staining-based flow cytometry; format: cell-based; details: NCI-H417; outline: as §2
[13] = target: Heat shock protein HSP 90-beta (Homo sapiens) (UniProt P08238); assay: Inhibition of HSP90-mediated antiapoptotic activity in human MCF7 cells assessed as induction of PARP cleavage at 400 uM after 24 hrs by Western blot analysis; format: cell-based
[14] = target: Heat shock protein HSP 90-beta (Homo sapiens) (UniProt P08238); assay: Inhibition of HSP90-mediated antiapoptotic activity in human NCI-H526 cells assessed as subG1 accumulation at 5 uM after 72 hrs by propidium iodide staining-based flow cytometry; format: cell-based; outline: as §3
[15] = target: Heat shock protein HSP 90-beta (Homo sapiens) (UniProt P08238); assay: Inhibition of HSP90-mediated antiapoptotic activity in human MCF7 cells assessed as induction of caspase-3 cleavage at 400 uM after 24 hrs by Western blot analysis; format: cell-based
[16] = target: Heat shock protein HSP 90-beta (Homo sapiens) (UniProt P08238); assay: Inhibition of HSP90-mediated antiapoptotic activity in human NCI-H526 cells assessed as release of Apaf-1 from chaperon complex at 20 uM after 1 hr by Western blot analysis; format: cell-based
Outline: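 NCI-H526 cells treated with 20 µM for the indicated times. Complexes immunoprecipitated with Apaf-1 or caspase-9 antibodies, with control IgG alongside. Co-precipitated proteins identified by western blot.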

[17] = target: Heat shock protein HSP 90-beta (Homo sapiens) (UniProt P08238); assay: Inhibition of HSP90-mediated antiapoptotic activity in human NCI-H526 cells assessed as reduction in BAD phosphorylation at 10 uM after 24 hrs by Western blot analysis; format: cell-based
[18] = target: Heat shock protein HSP 90-beta (Homo sapiens) (UniProt P08238); assay: Inhibition of HSP90-mediated antiapoptotic activity in human NCI-H187 cells assessed as subG1 accumulation at 2.5 uM after 72 hrs by propidium iodide staining-based flow cytometry; format: cell-based; outline: as §3
[19] = target: Heat shock protein HSP 90-beta (Homo sapiens) (UniProt P08238); assay: Inhibition of HSP90-mediated antiapoptotic activity in human NCI-H526 cells assessed as disruption of protein-Apaf-1 complex at 20 uM after 24 hrs by Western blot analysis; format: cell-based
Outline: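 NCI-H526 cells treated for 24 h with vehicle or inhibitors (20 µM or 50 µM). Proteins isolated with Apaf-1-specific antibody and whole lysates analysed by western blot. n = 3.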

[20] = target: Heat shock protein HSP 90-beta (Homo sapiens) (UniProt P08238); assay: Inhibition of HSP90-mediated antiapoptotic activity in human NCI-H526 cells assessed as mitochondrial membrane depolarization at 10 uM after 72 hrs by JC-1 staining-based flow cytometry in presence of broad-spectrum caspase inhibitor Boc-D-FMK; format: cell-based
Outline: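 NCI-H526 cells pretreated for 3 h with Boc-D-FMK (100 µM), then exposed to 10 µM for 72 h. Flow cytometry after JC-1 staining for mitochondrial potential and after propidium iodide staining for DNA content. n = 3.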

[21] = target: Heat shock protein HSP 90-beta (Homo sapiens) (UniProt P08238); assay: Inhibition of HSP90-mediated antiapoptotic activity in human NCI-H526 cells assessed as increased association between caspase-9 and Apaf-1 at 20 uM after 1 hr by Western blot analysis
[22] = target: Heat shock protein HSP 90-beta (Homo sapiens) (UniProt P08238); assay: Inhibition of HSP90-mediated antiapoptotic activity in human SKBR3 cells assessed as induction of caspase-3 cleavage at 20 uM after 24 hrs by Western blot analysis; format: cell-based; details: SK-BR-3
Outline: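 SKBr3 cells at 60–70% confluence were exposed to drug or DMSO vehicle. Lysis was in 50 mM Tris pH 7.4, 150 mM NaCl, 1% NP-40, with protein measured by BCA. Lysates of 20–100 µg were run on SDS-PAGE, blotted to nitrocellulose, probed with primary antibodies and detected with a peroxidase-conjugated secondary (1:5,000). Loading was checked with β-actin or PI(3)K p85.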

[23] = target: Heat shock protein HSP 90-beta (Homo sapiens) (UniProt P08238); assay: Inhibition of HSP90-mediated antiapoptotic activity in human NCI-H187 cells assessed as subG1 accumulation at 25 uM after 72 hrs by propidium iodide staining-based flow cytometry; format: cell-based; outline: as §3

O=CN1CC/C(=C/c2ccc3c(c2)OCO3)C1=O
inactive: Activity [1] | inhibition (SK-BR-3 [2]) | Activity [5] | Activity [6] | Activity [7] | Activity [9] | inhibition (NCI-H526) | Activity [12] | Activity [13] | Activity [14] | Activity [15] | Activity [16] | Activity [17] | Activity [18] | Activity [19] | Activity [20] | Activity [21] | Activity [22] | Activity [23]
active: inhibition (SK-BR-3 [3]) | inhibition (SK-BR-3 [4]) | inhibition (SK-BR-3 [8]) | Activity [10] | inhibition (SK-BR-3 [11])
